Results as given in PMC4424388 (Mucosal Immunology, 2014).
Where two headings read alike, the source gives them in different places. Blank lines part the entries; values can stand above or below the molecule they belong to.

What was measured:
[1] = system: Bif. adolescentis Ni3,29c; test: Transmission electron microscopy of bacteria; assay type: cell-based, Bifidobacterium adolescentis; settings: TEM, 200 μg/ml peptide, 2 mM DTT, 2 h 37 °C, pH 7.4
[2] = Retention of reduced status in buffer with DTT; assay type: physicochemical; settings: 2 mM DTT in sodium phosphate buffer
[3] = system: human TRX (with rat TRX reductase, NADPH); settings: cited from earlier work
[4] = system: (anaerobic) commensal gut bacteria; test: Antimicrobial radial diffusion assay, bacteria not given; assay type: cell-based; settings: 1 μg peptide, 2 mM DTT
How it was run: (§1)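 Log-phase bacteria washed and diluted to OD600 0.1. Gel: 10 mM sodium phosphate (pH 7.4 or 5.7), 0.3 mg/ml TSB powder, 1% low-EEO agarose, 0–2 mM DTT. Peptide (1 μg/μl stock in 0.01% acetic acid) pipetted into punched wells; overlay gel poured after 3 h. Inhibition-zone diameter read after up to 48 h; 2.5 mm (well/vehicle) means no activity. ≥3 experiments, mean with s.e.m.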

[5] = system: Bif. adolescentis Ni3,29c; test: Turbidity broth assay; assay type: cell-based, Bifidobacterium adolescentis; settings: higher peptide concentrations; causes apparent better growth in OD600
How it was run: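 Overnight Bif. adolescentis Ni3,29c was washed twice in 10 mM sodium phosphate with 1% TSB. About 5×10^5 CFU/ml were exposed to peptide at 1.25–128 μg/ml, with 2 mM DTT where indicated, for 2 h at 37 °C in an anaerobic jar. 6% TSB was then added and A600 read at 24 and 48 h; change plotted against concentration. CFU counted in parallel on Columbia blood agar. Triplicate experiments, mean with s.e.m.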

[6] = Chemical reduction by DTT; assay type: physicochemical; settings: incubation extended to 3 h or DTT increased to 10 mM; data not shown
[7] = system: Bifidobacterium breve PZ 1343; test: Antimicrobial radial diffusion assay; assay type: cell-based; settings: 1 μg peptide, 2 mM DTT, at least three experiments
How it was run: as §1

[8] = system: human TRX (with rat TRX reductase, NADPH); test: In vitro reduction assay, thioredoxin system; assay type: biochemical; settings: TRX increased to 6 μM or incubation prolonged to 60 min; data not shown
[9] = system: Bifidobacterium adolescentis Ni3,29c; test: Antimicrobial radial diffusion assay; assay type: cell-based; settings: 1 μg peptide, 2 mM DTT, at least three experiments
How it was run: as §1

[10] = system: Lactobacillus acidophilus PZ 1138; test: Antimicrobial radial diffusion assay; assay type: cell-based; settings: 1 μg peptide, 2 mM DTT, at least three experiments
How it was run: as §1

[11] = system: glutaredoxin; test: In vitro reduction assay, glutaredoxin; assay type: biochemical; settings: 3 μM glutaredoxin with 5 mM reduced glutathione; RP-HPLC; Supplementary Figure 4
How it was run: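 Glutathione-based system: 5 mM reduced glutathione in 100 mM sodium phosphate with 2 mM EDTA, plus 3 μM active glutaredoxin or buffer only, incubated with oxidized peptide. Mixtures acidified with trifluoroacetic acid and analysed by RP-HPLC: C18 column, 15–45% acetonitrile (TFA-containing solvents) over 30 min at 25 °C and 0.8 ml/min.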

[12] = system: Bifidobacterium longum DSM 20219T; test: Antimicrobial radial diffusion assay; assay type: cell-based; settings: 1 μg peptide, 2 mM DTT, at least three experiments
How it was run: as §1

[13] = In vitro reduction assay, glutathione; assay type: physicochemical; settings: 5 mM reduced glutathione, 100 mM sodium phosphate, 2 mM EDTA; RP-HPLC; Supplementary Figure 4
[14] = system: Streptococcus salivarius ssp thermophilus DSM20617; test: Antimicrobial radial diffusion assay; assay type: cell-based; settings: 1 μg peptide, 2 mM DTT, at least three experiments
How it was run: as §1

Molecule: ΔredHD-6: synthetic reduced truncated HD-6 (TCHCRRSCYSTEYSYGTCTVMGINHRFCCL; Defensin-6 reduced; UniProt Q01524 71-100, looked up, fragment)
- ultrastructural alterations of the bacterium [1]: disintegration of stainable intracellular structures
- time for which the peptide retained its completely reduced status [2]: at least 2 h

Molecule: human β-defensin 1 (DHYNCVSSGGQCLYSACPIFTKIQGTCYRGKAKCCK; Beta-defensin 1; UniProt P60022 33-68, looked up) [hBD-1, reference compound]
- reduction by the TRX system [3]: can also reduce
- activity under reducing conditions against several bacteria [4]: increased activity

- reduction by the TRX system [8]: not sufficient to completely reduce
Molecule: Human α-defensin 6 [HD-6]
- aggregation in the turbidity assay [5]: light-scattering aggregations
- extent of reduction of disulfide bridges by DTT [6]: remarkably enhanced HD-6 reduction, but the oxidized form of the peptide could still be detected
- antibiotic activity, especially under reducing conditions [7]: inhibitory activity
- antibiotic activity, especially under reducing conditions [9]: inhibitory activity
- antibiotic activity, especially under reducing conditions [10]: inhibitory activity
- reduction by glutaredoxin [11]: did not lead to any reduction
- antibiotic activity, especially under reducing conditions [12]: inhibitory activity
- reduction by glutathione [13]: did not lead to any reduction
- antibiotic activity, especially under reducing conditions [14]: inhibitory activity

B1: HD-5: synthetic oxidized human α-defensin 5 (peptide, UniProt Q01523 20-94, looked up)
Defensin alpha 5: ESLQERADEATTQKQSGEDNQDLAISFAGNGLSALRTSGSQARATCYCRTGRCATRESLSGVCEISGRLYRLCCR
modifications: Defensin-5
- reduction by the TRX system [3]: can also reduce
